Data taken from ChEMBL document CHEMBL4513216, “Probing the Open Global Health Chemical Diversity Library for Multistage-Active Starting Points for Next-Generation Antimalarials” (ACS Infect Dis, 2020).

Test: Toxicity liver stage against HepG2, at 10uM
Assay type: cell-based
Design: test concentration 10 uM, cell line HepG2-A16-CD81EGFP
Conditions: human, HepG2-A16-CD81EGFP cells; read-out: INHIBITION
Summary of the method: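 Uninfected HepG2-A16-CD81EGFP cells, 3 × 10^3 per well, 1536-well, plated on prespotted compound at 10 μM final, parasite-free screening media added to match infected plates; puromycin 10 μM positive, DMSO 0.5% negative; run in parallel with 48 h PbLuc assay at 37 °C, 5% CO2; viability by CellTiter-Glo luminescence, normalized to controls.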

Row | SMILES | cytotoxicity at 10 µM [%]
1 | CC(NC(=O)c1cc2n(n1)CCCN(C)C2)c1cn2ccsc2n1 (stereo unspecified) | -2.51
2 | Cc1nc(CNC(=O)NCC(O)c2ccccc2)cs1 (stereo unspecified) | 0.682
3 | COC(=O)N1CCCN(C(=O)NC2CCc3ccccc3C2)CC1 (stereo unspecified) | -1.14
4 | O=C(O)c1cc(S(=O)(=O)Nc2ccc(F)c(Cl)c2)cc2c1OCCO2 | -2.33
5 | Fc1ccc(Oc2ccc(CNCC3CNc4ccnn4C3)cn2)cc1 (stereo unspecified) | -11.6
6 | Cc1cccc(C2CCCN(C(=O)CN3CCOC3=O)C2)c1 (stereo unspecified) | -2.82
7 | CCN(CC1CCCO1)C(=O)Nc1ccc(OC)c(C)c1 (stereo unspecified) | -12.9
8 | CS(=O)(=O)NC1CCCN(Cc2ccccn2)C1 (stereo unspecified) | 4.74
9 | CC(C)N1c2sc(-c3ccccc3)nc2CC1C(=O)NCCCO (stereo unspecified) | 7.8
10 | CC(=O)N1CCN(CC(=O)NCCCN(C)c2ccccc2)CC1 | 8.21
11 | CS(=O)(=O)CCSC1CCN(c2ccccc2F)C1=O (stereo unspecified) | -7.68
12 | CC(=O)N1CCCCC1c1ncnn1-c1ccc2nc(C)sc2c1 (stereo unspecified) | -12
13 | CC(C)Cc1ncc2c(n1)CN(c1cc(N3CCCC3)nc(N)n1)C2 | 0.489
14 | CCn1cc(C2CCN(Cc3ccnc(N(C)C)c3)CC2)cn1 | 11
15 | Cc1nc(CN2CCC3(C2)CN(C(=O)c2ccc[nH]2)C3)cs1 | -112
16 | O=S(=O)(NCc1cc2n(n1)CCNC2)c1ccc(OC(F)(F)F)cc1 | 11.5
17 | CCCN(C)CC1CCN(c2ccc(Br)c(C)n2)C1 (stereo unspecified) | 14.8
18 | CCn1c(=O)n(CC)c2cc(S(N)(=O)=O)ccc21 | -7.72
19 | COCCNS(=O)(=O)c1cccc2c1CN(C(=O)c1ccoc1)CC2 | -3.88
20 | Cc1nc(N2CCC(CC(=O)N3CCCC3)CC2)c2cnn(C)c2n1 | 0.866
21 | CNC(=O)C1(N2CCC[C@H]2C(=O)NC2CCOCC2)CCOCC1 | 0.705
22 | COCCN(C/C=C/c1ccccc1)Cc1ncc[nH]1 | 7.8
23 | COC[C@H]1CCC[C@]12CN(Cc1cccc(C)n1)CCO2 | 2.23

Row | SMILES | cytotoxicity at 10 µM [%]
24 | O=C1CC(c2ccc(O)cc2)c2sc(C(=O)O)c(-c3ccccc3)c2N1 (stereo unspecified) | -0.472
25 | COC(=O)CCC(=O)N1CCC2(CN(Cc3ccccc3F)C2)C1 | 5.58
26 | CCOc1ncccc1CNC(=O)NCC(O)c1ccccc1OC (stereo unspecified) | -6.85
27 | CN(CC(=O)N1CCCN(Cc2cscn2)CC1)c1cnccn1 | -7.81
28 | O=C(NCc1ccccn1)c1nnn(-c2ccc(Br)cc2)n1 | 1.47
29 | CN1CCOC(C(=O)Nc2nc(-c3ccccc3F)n[nH]2)C1 (stereo unspecified) | 8.65
30 | Cc1cccc(CN2CCO[C@@H]3CC(COc4ccccn4)C[C@H]32)n1 (stereo partly specified) | -3.31
31 | CCNC(=O)c1cccc(CNC(=O)c2cnc(C(C)(C)C)s2)c1 | -0.969
32 | Cc1nc(CN2CC3(CCN(c4ncccn4)C3)CC2=O)cs1 (stereo unspecified) | 5.31
33 | O=C(CSCc1ccccn1)NCC1CC1 | -3.42
34 | COc1ccc2c(c1)OCC(CNC(=O)c1ccncc1)C2 (stereo unspecified) | -8.63
35 | CC(C)c1nc(C2CCCN(C(=O)c3ccc4nccn4c3)C2)no1 (stereo unspecified) | -0.0722
36 | CCC(NC(=O)c1cnc(-c2cccnc2)nc1)c1ccnn1C (stereo unspecified) | -2.11
37 | Cn1cc(C2SCC(=O)Nc3c2cnn3C(C)(C)C)cn1 (stereo unspecified) | -6.24
38 | COC(=O)NC1(C(=O)Nc2ccc(-c3cc[nH]n3)cc2)CCCC1 | -11.2
39 | O=C1COC2(CCN(c3cccc(F)c3)CC2)CN1Cc1ccccn1 | -2.94
40 | CS(=O)(=O)CCC(=O)Nc1cnn(-c2ccccc2Cl)c1 | -6.66
41 | CS(=O)(=O)Nc1ccn(Cc2ccc(F)cc2Cl)n1 | 6.64
42 | CN(C)C(=O)c1cc(-c2cnc(N)nc2)nc2cc(F)ccc12 | 2.54
43 | COc1cccc(NC(C(N)=O)c2ccc(Br)cc2)c1 (stereo unspecified) | 11.3
44 | CCOC(=O)c1nnc2ccccc2c1N1CCN(C(C)C)CC1 | -1.54
45 | Cn1c(N2CCOCC2)nc2cc(C(=O)N3CCCOCC3)ccc21 | -1.29
46 | Cc1ccc(CN2CC(C(=O)Nc3ccccc3)C3(CCOCC3)C2)s1 (stereo unspecified) | -17.5
